CCR6 antagonist: CCR6 receptor antagonists, primary screen, cell-based, CHO-K1, luminescence, beta-arrestin, uHTS. CHO-K1 CCR6 PathHunter beta-arrestin, CCL20-stimulated. 340,000 compounds, 0.49% hits. inhibition, % at 20 µM;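 active = compounds whose inhibition of the agonist-driven luminescence signal at 20 µM reaches about 50%, limit read from the data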;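 also: cells stimulated with CCL20 at 14 nM final; plate controls were DMSO with CCL20 for no effect and DMSO without agonist for full effect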
Target sequence (P51684 whole entry, looked up): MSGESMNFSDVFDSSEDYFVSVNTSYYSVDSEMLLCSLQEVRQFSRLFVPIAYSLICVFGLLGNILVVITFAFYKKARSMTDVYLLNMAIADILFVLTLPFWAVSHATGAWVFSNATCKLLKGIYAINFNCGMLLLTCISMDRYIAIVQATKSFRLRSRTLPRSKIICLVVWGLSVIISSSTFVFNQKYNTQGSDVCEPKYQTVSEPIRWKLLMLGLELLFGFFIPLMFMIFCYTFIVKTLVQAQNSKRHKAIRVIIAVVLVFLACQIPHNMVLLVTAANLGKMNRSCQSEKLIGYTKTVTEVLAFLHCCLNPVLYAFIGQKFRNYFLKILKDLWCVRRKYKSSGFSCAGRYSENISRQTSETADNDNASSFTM
CXCR6 block: CXCR6 receptor inhibitors, primary screen, cell-based, beta-arrestin, luminescence, CHO-K1 PathHunter, 1536-well. C-X-C chemokine receptor type 6 (Homo sapiens), O00574. 360,000 compounds, 0.36% hits. AID 602244, 2012. inhibition, % at 20 µM; in the data active = inhibition above about 34%, passing the limit was not always enough;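 also: antagonist mode with CXCL16 agonist at 10 nM final; 0% = 10 nM CXCL16 with DMSO and 100% = unstimulated wells without agonist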
Target sequence (O00574 whole entry, looked up): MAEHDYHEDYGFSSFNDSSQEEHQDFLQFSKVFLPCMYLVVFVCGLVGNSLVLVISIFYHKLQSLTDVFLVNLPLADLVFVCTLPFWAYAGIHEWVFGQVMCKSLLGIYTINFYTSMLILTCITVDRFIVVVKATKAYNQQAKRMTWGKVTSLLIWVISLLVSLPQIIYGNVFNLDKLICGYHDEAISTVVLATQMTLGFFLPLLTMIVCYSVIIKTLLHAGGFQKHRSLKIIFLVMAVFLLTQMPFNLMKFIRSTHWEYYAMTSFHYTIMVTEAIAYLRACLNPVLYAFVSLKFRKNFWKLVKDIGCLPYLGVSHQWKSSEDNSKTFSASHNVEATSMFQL
EBI2 block: EBI2 receptor antagonists, beta-arrestin recruitment, primary screen, cell-based, luminescence, 7a,25-OHC stimulation, uHTS. G-protein coupled receptor 183 (Homo sapiens), P32249. 7a,25-OHC stimulated. inhibition, % at 5 µM. 360,000 compounds, 0.81% hits; in the data active = inhibition above about 38%;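 also: enzyme fragment complementation signal reports receptor beta-arrestin coupling in cells; 0% = agonist plus DMSO wells and 100% = wells without agonist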
APJ antagonist: antagonists of human apelin receptor APJ, primary screen, CHO-K1 cells, beta-arrestin complementation, luminescence | P35414 | inhibition, % at 20 µM | 330,000 compounds, 0.32% hits;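 active = inhibition above about 40% at 20 µM, limit read from the data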;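 also: cells challenged with 10 nM apelin-13 agonist together with compound; plate controls were apelin-13 plus DMSO wells for no effect and DMSO wells lacking apelin-13 for full effect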
APJ ag: agonists of human apelin receptor APJ, primary screen, CHO-K1 cells, PathHunter beta-arrestin, luminescence; 0% DMSO wells, 100% apelin; activation, % at 20 µM; 330,000 compounds, 0.11% hits; AID 2520, 2010;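 active = activation more than six SD over the plate average, tested at 20 µM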;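 also: 0% = DMSO alone and 100% = apelin-13 at 10 nM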
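Material: CHO-K1 APJ beta-arrestin complementation cell line; Input: cell density 1000 per well; Incubation: compound stimulation 90 min at 25 °C, detection 60 min; Signal: luminescence from split beta-galactosidase complementation, Galacton Star/Emerald II substrate; Controls: DMSO-only wells as negative, 10 nM Apelin-13 as positive control.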
EBI2 conf: EBI2 antagonist hit retest, beta-arrestin, confirmation, cell-based, single concentration, luminescence, 7a,25-OHC stimulation; AID 651997, 2013; 2,400 compounds, 29% hits; inhibition, % at 5 µM; 7a,25-OHC antagonism; shares compounds with EBI2 block;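 active = inhibition of at least 50%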
EBI2 ag: EBI2 agonist activity of antagonist hits, confirmation, counter-screen for EBI2 antagonist project, cell-based, single concentration, agonist mode, luminescence; shares compounds with EBI2 block; EBI2-expressing cells, 60 min; 0% vehicle, 100% 7α,25-dihydroxycholesterol control; activation, % at 5 µM; 2,400 tested, under 10 active; AID 652000, 2013;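 active = activation of at least 50%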
bGal cs: E. coli beta-galactosidase enzyme inhibition, confirmation, counter-screen for EBI2 antagonist project, biochemical, luminescence, single concentration; shares compounds with EBI2 block; purified beta-galactosidase, luminescent Galacton Star, 15 min; inhibition, % at 5 µM; 2,400 compounds, 1% hits; AID 652176, 2013;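 active = replicate-average signal at least 3 plate SD below neutral wells, shown as high inhibition, flagging enzyme-inhibiting false positives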;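 also: 0% = DMSO wells with enzyme and 100% = wells lacking enzyme; higher means stronger loss of beta-gal luminescence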
The depositor's hits bear a star; / = no result given. Only some compounds are listed: those with a hit (about 1.5% of all), similar ones and a draw of the others.

SMILES	CCR6 antagonist	CXCR6 block	EBI2 block	APJ antagonist	APJ ag	EBI2 conf	EBI2 ag	bGal cs
CCOC(=O)C1=CCN(S(=O)(=O)c2ccccc2Cl)C1c1ccccc1 (configuration not stated)	/	-2.1	-11.7	/	/	/	/	/
O=C(Nc1ccnc(-c2cccnc2)n1)c1ccc(Cl)c(Cl)c1	4.6	3.0	45.5*	17.7	-3.1	7.1	1.0	3.0
CC(=O)CCc1ccc(Oc2nc(-c3cccnc3)nc3ccccc23)cc1	4.6	-7.1	53.9*	-8.4	-3.4	25.0	1.4	3.1
O=C(COC(=O)/C=C/c1ccc(OC(F)F)cc1)NC(=O)NCc1ccccc1	-7.6	1.8	49.9*	0.8	0.8	4.8	1.4	-0.5
COc1ccc(CSc2nnc(-c3ccncc3)n2C)cc1F	-2.3	10.0	-13.0	7.2	-3.3	/	/	/
O=C1N=C(N2CCCCC2)S/C1=C\c1ccc(Br)cc1	-1.8	4.4	86.7*	1.7	-1.0	58.0*	-0.4	-14.6
CCCc1cc(C(=O)N(C)CC(=O)Nc2ccc(OCC)c(OCC)c2)sc1C	8.4	6.6	-2.6	0.7	8.1	/	/	/
Cc1cc2nc(CN(C)C(=O)C3CCC(=O)N(C4CCCC4)C3)[nH]c2cc1C (configuration not stated)	/	0.1	-18.0	/	/	/	/	/
Cc1ccc(Cl)cc1N1CCN(C(=O)COc2ccc3c(c2)CCC3)CC1	9.7	-0.9	77.5*	9.6	-1.9	42.1	-0.9	-13.0
Nc1c(Cl)ncnc1N/N=C/c1ccc2ccccc2n1	83.7*	53.4*	62.2*	/	/	83.6*	-2.5	11.2
CCOc1cccc(-c2nn(-c3ccccc3)cc2/C=C(/C#N)C(=O)NCCCn2ccnc2)c1	3.0	5.5	39.9*	-8.5	-0.6	14.2	0.9	8.2
CS(=O)(=O)c1ccc(C(=O)OCC(=O)N2CCOCC2)cc1[N+](=O)[O-]	/	-10.7	-1.4	/	/	/	/	/
Cc1ccc(CCNC(=O)C23CN(Cc4ccccc4)CC2C(c2cccc([N+](=O)[O-])c2)=NO3)cc1 (configuration not stated)	4.9	4.6	62.9*	2.3	-0.6	43.1	1.7	7.4
CC(Sc1nnc(C(C)Oc2ccc(F)cc2)o1)C(=O)NCc1ccc2c(c1)OCO2 (configuration not stated)	/	10.1	2.7	/	/	/	/	/
CCOC(=O)c1c(NC(C)=O)sc2c1CCC(C=NCCCN(CC)CC)=C2Sc1ccccc1	49.1	13.6	11.7	2.4	2.6	/	/	/
N#C/C(=N\Nc1cccc2ccccc12)c1nnc2n1CCCCC2	28.3	20.6	13.9	5.5	-7.1	/	/	/
S=C(N/N=C/c1ccccc1Cl)Nc1ccccc1	32.0	12.4	43.1*	33.0	-3.3	37.5	0.8	4.1
Cc1cccc(N2CCN(c3cccc(C)c3)C2c2cccnc2)c1	11.9	-9.8	14.0	-12.5	-1.2	/	/	/
CCN(CC(=O)NCc1ccc(Cl)cc1)C(=O)c1ccc(C#N)cc1	13.1	-16.0	-3.5	7.4	-1.7	/	/	/
Cc1ccc(-c2nnc(N3CCN(C(=O)CN4C(=O)c5ccccc5C4=O)CC3)c3ccccc23)cc1	6.4	-3.4	0.8	-13.6	6.4	/	/	/
COc1ccccc1Nc1ncc(C(=O)N2CCN(Cc3ccc(OC)c(OC)c3OC)CC2)c2ccccc12	-2.9	6.9	-9.8	0.5	1.2	/	/	/
O=C(Nc1ccc2c(c1)OCCO2)C(CCc1ccccc1)N1CCN(C/C=C/c2ccccc2)CC1 (configuration not stated)	/	3.5	43.7*	/	/	19.4	-1.3	-7.3
O=P(NC1CCCCC1)(c1ccccc1)c1ccccc1	6.2	-1.1	1.4	/	/	/	/	/
Nc1c(C(=O)OCC(=O)Nc2cccc([N+](=O)[O-])c2)[nH]c(=O)[nH]c1=O	5.8	4.9	-2.1	4.2	-3.8	/	/	/
Cc1cccnc1NCc1ccc(O)c2ncccc12	8.7	6.8	55.9*	5.6	-5.2	22.2	0.5	7.2
SMILES	CCR6 antagonist	CXCR6 block	EBI2 block	APJ antagonist	APJ ag	EBI2 conf	EBI2 ag	bGal cs
C[C@@H]1CN([C@H](C)CO)C(=O)CCCn2nncc2CO[C@@H]1CN(C)S(=O)(=O)c1ccc(F)cc1	/	1.5	37.6	/	/	/	/	/
CCN1CCN(C(=O)/C=C/c2ccc(OC)cc2)CC1	5.1	-1.1	87.5*	3.1	1.6	73.5*	1.7	6.7
COCCOc1ccc(C(F)(F)F)cc1NC(=O)COC(=O)Cc1c[nH]c2ccccc12	10.8	-2.3	82.4*	-0.2	1.8	33.6	1.4	4.3
O=C(/C=C/c1cccc(F)c1)Nc1cc(S(=O)(=O)N2CCOCC2)ccc1Cl	12.1	-3.8	12.7	5.4	-0.6	/	/	/
Clc1ccc(CN(CC2CCCO2)C(c2cccs2)c2nnnn2C2CCCC2)cc1 (configuration not stated)	32.0	9.7	49.2*	14.6	-1.2	4.0	-0.7	-12.9
Cc1cccc(C)c1N(CC(=O)Nc1cc(Cl)ccc1Oc1ccccc1)S(C)(=O)=O	12.2	4.6	47.1*	16.3	-1.4	11.6	-0.2	8.2
Oc1cccc(/C=N/Nc2cc(N3CCCC3)nc(N3CCCC3)n2)c1	-2.4	-2.3	39.4	17.4	-3.6	/	/	/
CCCCn1nnnc1C(c1cc2ccccc2o1)N1CCN(c2ncccc2C#N)CC1 (configuration not stated)	/	2.3	48.0*	/	/	36.6	0.2	-15.7
CCC(=O)N1CCN(c2c(Cl)cccc2[N+](=O)[O-])CC1	18.1	4.3	-3.0	-18.0	-2.5	/	/	/
COc1cccc(C(=O)Nc2ccc(NC(=O)Cc3ccccc3)cc2)c1	10.8	-2.8	66.5*	9.8	1.3	39.9	-0.4	7.6
CCOC(=O)N1CCN(C(=O)c2cc3ccccc3o2)CC1	-16.7	-7.2	64.1*	18.4	-2.6	20.9	0.4	4.2
CC12CCC(C/C1=N\OC(=O)c1c(F)cccc1F)C2(C)C (configuration not stated)	6.3	2.9	2.2	-7.9	0.6	/	/	/
CC(C)C[C@@H](CN1CCC[C@@H]1CN1C(=S)NC[C@@H]1Cc1ccccc1)N1C[C@H](Cc2ccc(O)cc2)N(CCc2ccccc2)C1=S	/	-1.4	37.5*	/	/	5.1	1.0	6.8
O=C(Nc1cccnc1)/C(N=Nc1c(Cl)cccc1Cl)=C(\O)c1ccccc1	8.6	9.2	50.9*	15.3	-2.9	35.0	4.5	4.2

From PubChem BioAssay
